# Test results taken from ChEMBL document CHEMBL1765020, “Synthesis and structure-affinity relationships of novel dibenzylideneacetone derivatives as probes for β-amyloid plaques” (J Med Chem, 2011).
# Experiments:
# [1] = system: Kidney; test: Biodistribution in ddY mouse kidney at 1 uCi/100 uL, iv after 30 mins by gamma counting; assay type: ADME, organism-based; details: in vivo, 0.5 h
# [2] = system: Stomach; test: Biodistribution in ddY mouse stomach at 1 uCi/100 uL, iv after 15 mins by gamma counting; assay type: ADME, organism-based; details: in vivo, 0.25 h
# [3] = system: Intestine; test: Biodistribution in ddY mouse intestine at 1 uCi/100 uL, iv after 30 mins by gamma counting; assay type: ADME, organism-based; details: in vivo, 0.5 h
# Outline: (§1)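 Normal female ddY mice (5 weeks, about 20 g; n = 4 per group) received radiotracer iv. Organs were removed and weighed at 2–120 min and counted in a γ-counter. Percent dose per gram of wet tissue was calculated against diluted aliquots of the injected material and reported as mean ± SD.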
# [4] = system: Kidney; test: Biodistribution in ddY mouse kidney at 1 uCi/100 uL, iv after 2 mins by gamma counting; assay type: ADME, organism-based; details: in vivo; outline: as §1
# [5] = system: Kidney; test: Biodistribution in ddY mouse kidney at 1 uCi/100 uL, iv after 120 mins by gamma counting; assay type: ADME, organism-based; details: in vivo, 2 h; outline: as §1
# [6] = system: Spleen; test: Biodistribution in ddY mouse spleen at 1 uCi/100 uL, iv after 30 mins by gamma counting; assay type: ADME, organism-based; details: in vivo, 0.5 h
# [7] = system: Blood; test: Biodistribution in ddY mouse blood at 1 uCi/100 uL, iv after 60 mins by gamma counting; assay type: ADME, organism-based; details: in vivo, 1 h; outline: as §1
# [8] = system: Spleen; test: Biodistribution in ddY mouse spleen at 1 uCi/100 uL, iv after 120 mins by gamma counting; assay type: ADME, organism-based; details: in vivo, 2 h
# [9] = system: Kidney; test: Biodistribution in ddY mouse kidney at 1 uCi/100 uL, iv after 60 mins by gamma counting; assay type: ADME, organism-based; details: in vivo, 1 h
# [10] = system: Brain; test: Biodistribution in ddY mouse brain at 1 uCi/100 uL, iv after 30 mins by gamma counting; assay type: ADME, organism-based; details: in vivo, 0.5 h; outline: as §1
# [11] = system: Intestine; test: Biodistribution in ddY mouse intestine at 1 uCi/100 uL, iv after 120 mins by gamma counting; assay type: ADME, organism-based; details: in vivo, 2 h; outline: as §1
# [12] = system: Heart; test: Biodistribution in ddY mouse heart at 1 uCi/100 uL, iv after 60 mins by gamma counting; assay type: ADME, organism-based; details: in vivo, 1 h; outline: as §1
# [13] = system: Stomach; test: Biodistribution in ddY mouse stomach at 1 uCi/100 uL, iv after 30 mins by gamma counting; assay type: ADME, organism-based; details: in vivo, 0.5 h
# [14] = system: Blood; test: Biodistribution in ddY mouse blood at 1 uCi/100 uL, iv after 30 mins by gamma counting; assay type: ADME, organism-based; details: in vivo, 0.5 h; outline: as §1
# [15] = system: Heart; test: Biodistribution in ddY mouse heart at 1 uCi/100 uL, iv after 30 mins by gamma counting; assay type: ADME, organism-based; details: in vivo, 0.5 h; outline: as §1
# [16] = Partition coefficient, log D of the compound; assay type: physicochemical; details: octanol/water
# Outline: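 Radiotracer partitioned between n-octanol and PBS: vortexed 3 min at room temperature, centrifuged 5 min at 3000 rpm. Weighed samples of the octanol (100 μL) and buffer (500 μL) layers were counted. log D is the log of the ratio of counts per gram, octanol versus PBS.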
# [17] = system: Spleen; test: Biodistribution in ddY mouse spleen at 1 uCi/100 uL, iv after 2 mins by gamma counting; assay type: ADME, organism-based; details: in vivo
# [18] = system: Brain; test: Biodistribution in ddY mouse brain at 1 uCi/100 uL, iv after 120 mins by gamma counting; assay type: ADME, organism-based; details: in vivo, 2 h; outline: as §1
# [19] = system: Lung; test: Biodistribution in ddY mouse lung at 1 uCi/100 uL, iv after 60 mins by gamma counting; assay type: ADME, organism-based; details: in vivo, 1 h
# [20] = system: Intestine; test: Biodistribution in ddY mouse intestine at 1 uCi/100 uL, iv after 2 mins by gamma counting; assay type: ADME, organism-based; details: in vivo; outline: as §1
# [21] = system: Blood; test: Biodistribution in ddY mouse blood at 1 uCi/100 uL, iv after 15 mins by gamma counting; assay type: ADME, organism-based; details: in vivo, 0.25 h; outline: as §1
# [22] = system: Intestine; test: Biodistribution in ddY mouse intestine at 1 uCi/100 uL, iv after 60 mins by gamma counting; assay type: ADME, organism-based; details: in vivo, 1 h; outline: as §1
# [23] = system: Thyroid gland; test: Biodistribution in ddY mouse thyroid at 1 uCi/100 uL, iv after 30 mins by gamma counting; assay type: ADME, organism-based; details: in vivo, 0.5 h
# [24] = system: Lung; test: Biodistribution in ddY mouse lung at 1 uCi/100 uL, iv after 15 mins by gamma counting; assay type: ADME, organism-based; details: in vivo, 0.25 h
# [25] = system: Thyroid gland; test: Biodistribution in ddY mouse thyroid at 1 uCi/100 uL, iv after 120 mins by gamma counting; assay type: ADME, organism-based; details: in vivo, 2 h
# [26] = system: Liver; test: Biodistribution in ddY mouse liver at 1 uCi/100 uL, iv after 60 mins by gamma counting; assay type: ADME, organism-based; details: in vivo, 1 h
# [27] = system: Brain; test: Biodistribution in ddY mouse brain at 1 uCi/100 uL, iv after 60 mins by gamma counting; assay type: ADME, organism-based; details: in vivo, 1 h; outline: as §1
# [28] = system: Liver; test: Biodistribution in ddY mouse liver at 1 uCi/100 uL, iv after 30 mins by gamma counting; assay type: ADME, organism-based; details: in vivo, 0.5 h
# [29] = system: Brain; test: Biodistribution in ddY mouse brain at 1 uCi/100 uL, iv after 2 mins by gamma counting; assay type: ADME, organism-based; details: in vivo; outline: as §1
# [30] = system: Spleen; test: Biodistribution in ddY mouse spleen at 1 uCi/100 uL, iv after 60 mins by gamma counting; assay type: ADME, organism-based; details: in vivo, 1 h
# [31] = system: Liver; test: Biodistribution in ddY mouse liver at 1 uCi/100 uL, iv after 120 mins by gamma counting; assay type: ADME, organism-based; details: in vivo, 2 h
# [32] = system: Heart; test: Biodistribution in ddY mouse heart at 1 uCi/100 uL, iv after 15 mins by gamma counting; assay type: ADME, organism-based; details: in vivo, 0.25 h; outline: as §1
# [33] = system: Heart; test: Biodistribution in ddY mouse heart at 1 uCi/100 uL, iv after 120 mins by gamma counting; assay type: ADME, organism-based; details: in vivo, 2 h; outline: as §1
# [34] = system: Lung; test: Biodistribution in ddY mouse lung at 1 uCi/100 uL, iv after 120 mins by gamma counting; assay type: ADME, organism-based; details: in vivo, 2 h
# [35] = system: Intestine; test: Biodistribution in ddY mouse intestine at 1 uCi/100 uL, iv after 15 mins by gamma counting; assay type: ADME, organism-based; details: in vivo, 0.25 h; outline: as §1
# [36] = system: Lung; test: Biodistribution in ddY mouse lung at 1 uCi/100 uL, iv after 2 mins by gamma counting; assay type: ADME, organism-based; details: in vivo
# [37] = system: Kidney; test: Biodistribution in ddY mouse kidney at 1 uCi/100 uL, iv after 15 mins by gamma counting; assay type: ADME, organism-based; details: in vivo, 0.25 h; outline: as §1
# [38] = system: Stomach; test: Biodistribution in ddY mouse stomach at 1 uCi/100 uL, iv after 60 mins by gamma counting; assay type: ADME, organism-based; details: in vivo, 1 h
# [39] = system: Thyroid gland; test: Biodistribution in ddY mouse thyroid at 1 uCi/100 uL, iv after 15 mins by gamma counting; assay type: ADME, organism-based; details: in vivo, 0.25 h
# [40] = system: Blood; test: Biodistribution in ddY mouse blood at 1 uCi/100 uL, iv after 120 mins by gamma counting; assay type: ADME, organism-based; details: in vivo, 2 h; outline: as §1
# [41] = system: Brain; test: Biodistribution in ddY mouse brain at 1 uCi/100 uL, iv after 15 mins by gamma counting; assay type: ADME, organism-based; details: in vivo, 0.25 h; outline: as §1
# [42] = system: Blood; test: Biodistribution in ddY mouse blood at 1 uCi/100 uL, iv after 2 mins by gamma counting; assay type: ADME, organism-based; details: in vivo; outline: as §1
# [43] = system: Brain; test: Ratio of drug uptake in ddY mouse brain at 1 uCi/100 uL, iv after 2 mins to drug uptake in ddY mouse brain at 1 uCi/100 uL, iv after 60 mins; assay type: ADME, organism-based; details: in vivo
# Outline: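 Normal female ddY mice (5 weeks) received the radiotracer iv, and brain uptake (% ID/g, n = 4) was measured by gamma counting at 2 and 60 min. The index is brain uptake at 2 min divided by brain uptake at 60 min.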
# [44] = system: Lung; test: Biodistribution in ddY mouse lung at 1 uCi/100 uL, iv after 30 mins by gamma counting; assay type: ADME, organism-based; details: in vivo, 0.5 h
# [45] = system: Liver; test: Biodistribution in ddY mouse liver at 1 uCi/100 uL, iv after 2 mins by gamma counting; assay type: ADME, organism-based; details: in vivo
# [46] = system: Thyroid gland; test: Biodistribution in ddY mouse thyroid at 1 uCi/100 uL, iv after 60 mins by gamma counting; assay type: ADME, organism-based; details: in vivo, 1 h
# [47] = system: Heart; test: Biodistribution in ddY mouse heart at 1 uCi/100 uL, iv after 2 mins by gamma counting; assay type: ADME, organism-based; details: in vivo; outline: as §1
# [48] = system: Thyroid gland; test: Biodistribution in ddY mouse thyroid at 1 uCi/100 uL, iv after 2 mins by gamma counting; assay type: ADME, organism-based; details: in vivo
# [49] = system: Liver; test: Biodistribution in ddY mouse liver at 1 uCi/100 uL, iv after 15 mins by gamma counting; assay type: ADME, organism-based; details: in vivo, 0.25 h
# [50] = system: Stomach; test: Biodistribution in ddY mouse stomach at 1 uCi/100 uL, iv after 2 mins by gamma counting; assay type: ADME, organism-based; details: in vivo
# [51] = system: Stomach; test: Biodistribution in ddY mouse stomach at 1 uCi/100 uL, iv after 120 mins by gamma counting; assay type: ADME, organism-based; details: in vivo, 2 h
# [52] = system: Spleen; test: Biodistribution in ddY mouse spleen at 1 uCi/100 uL, iv after 15 mins by gamma counting; assay type: ADME, organism-based; details: in vivo, 0.25 h
compound,measurement,setting,value
CN(C)c1ccc(/C=C/C(=O)/C=C/c2ccc([125I])cc2)cc1,Drug uptake,[1],15.63 % ID/g
same,Drug uptake,[2],1.75 % ID/organ
same,Drug uptake,[3],11.62 % ID/g
same,Drug uptake,[4],15.86 % ID/g
same,Drug uptake,[5],8.55 % ID/g
same,Drug uptake,[6],12.26 % ID/g
same,Drug uptake,[7],2.16 % ID/g
same,Drug uptake,[8],7.34 % ID/g
same,Drug uptake,[9],7 % ID/g
same,Drug uptake,[10],0.63 % ID/g
same,Drug uptake,[11],17.65 % ID/g
same,Drug uptake,[12],1.03 % ID/g
same,Drug uptake,[13],1.85 % ID/organ
same,Drug uptake,[14],3.98 % ID/g
same,Drug uptake,[15],1.62 % ID/g
same,logD,[16],3.66
same,Drug uptake,[17],11.59 % ID/g
same,Drug uptake,[18],0.26 % ID/g
same,Drug uptake,[19],3.64 % ID/g
same,Drug uptake,[20],1.38 % ID/g
same,Drug uptake,[21],6.58 % ID/g
same,Drug uptake,[22],7.68 % ID/g
same,Drug uptake,[23],26.77 % ID/g
same,Drug uptake,[24],12.97 % ID/g
same,Drug uptake,[25],32.22 % ID/g
same,Drug uptake,[26],11.54 % ID/g
same,Drug uptake,[27],0.28 % ID/g
same,Drug uptake,[28],24.64 % ID/g
same,Drug uptake,[29],1.59 % ID/g
same,Drug uptake,[30],6.28 % ID/g
same,Drug uptake,[31],16.47 % ID/g
same,Drug uptake,[32],2.69 % ID/g
same,Drug uptake,[33],1.19 % ID/g
same,Drug uptake,[34],3.35 % ID/g
same,Drug uptake,[35],7.38 % ID/g
same,Drug uptake,[36],24.45 % ID/g
same,Drug uptake,[37],22.23 % ID/g
same,Drug uptake,[38],0.61 % ID/organ
same,Drug uptake,[39],14.93 % ID/g
same,Drug uptake,[40],2.29 % ID/g
same,Drug uptake,[41],1.11 % ID/g
same,Drug uptake,[42],11.62 % ID/g
same,Ratio,[43],5.68
same,Drug uptake,[44],6.91 % ID/g
same,Drug uptake,[45],44.64 % ID/g
same,Drug uptake,[46],23.53 % ID/g
same,Drug uptake,[47],6.42 % ID/g
same,Drug uptake,[48],11.56 % ID/g
same,Drug uptake,[49],32.8 % ID/g
same,Drug uptake,[50],1.16 % ID/organ
same,Drug uptake,[51],0.77 % ID/organ
same,Drug uptake,[52],9.94 % ID/g
